Reference: PMC8434754 (Journal of the American Chemical Society, 2021)

Experiments:
AoiQ-FDH [1] = experiment: flavin reductase activity, NADH consumption; assay type: biochemical, Aspergillus oryzae; conditions: no flavin reductase added; copurified FAD
Summary of the method: (§1)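 Enzyme is the FDH domain of AoiQ, expressed as a standalone protein apart from its methyltransferase domain. Flavin reductase activity was followed by consumption of NADH or NADPH, with no exogenous flavin reductase added. Steady-state KM, kcat and kcat/KM were reported for each nicotinamide cofactor.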

AoiQ-FDH [2] = experiment: flavin reductase activity, NADPH consumption; assay type: biochemical, Aspergillus oryzae; conditions: no flavin reductase added; copurified FAD
Summary of the method: as §1

Row | Km (AoiQ-FDH [1]) | Km (AoiQ-FDH [2]) | Structure (SMILES)
1 | 43.5 ± 3.6 µM |  | NC(=O)C1=CN([C@@H]2O[C@H](COP(=O)(O)OP(=O)(O)OC[C@H]3O[C@@H](n4cnc5c(N)ncnc54)[C@H](O)[C@@H]3O)[C@@H](O)[C@H]2O)C=CC1 [NADH]
2 |  | 30.5 ± 6 µM | NC(=O)C1=CN([C@@H]2O[C@H](COP(=O)(O)OP(=O)(O)OC[C@H]3O[C@@H](n4cnc5c(N)ncnc54)[C@H](OP(=O)(O)O)[C@@H]3O)[C@@H](O)[C@H]2O)C=CC1 [NADPH]
